Measured values from ChEMBL document CHEMBL4433215, “SAR Studies and Biological Characterization of a Chromen-4-one Derivative as an Anti-Trypanosoma brucei Agent” (ACS Med Chem Lett, 2019).

Assays:
Cytochrome P450 1A2 = target: T1, Cytochrome P450 1A2 (Homo sapiens, UniProt P05177); assay: Inhibition of recombinant human microsomal CYP1A2 expressed in baculovirus infected BTI-TN-5B1-4 cell microsomes using CYP/Luciferin as substrate pre-incubated for 30 mins followed by NADPH regeneration mixture addition and measured after 30 mins by Promega P450-Glo assay; format: ADME
T1 sequence (P05177 whole entry): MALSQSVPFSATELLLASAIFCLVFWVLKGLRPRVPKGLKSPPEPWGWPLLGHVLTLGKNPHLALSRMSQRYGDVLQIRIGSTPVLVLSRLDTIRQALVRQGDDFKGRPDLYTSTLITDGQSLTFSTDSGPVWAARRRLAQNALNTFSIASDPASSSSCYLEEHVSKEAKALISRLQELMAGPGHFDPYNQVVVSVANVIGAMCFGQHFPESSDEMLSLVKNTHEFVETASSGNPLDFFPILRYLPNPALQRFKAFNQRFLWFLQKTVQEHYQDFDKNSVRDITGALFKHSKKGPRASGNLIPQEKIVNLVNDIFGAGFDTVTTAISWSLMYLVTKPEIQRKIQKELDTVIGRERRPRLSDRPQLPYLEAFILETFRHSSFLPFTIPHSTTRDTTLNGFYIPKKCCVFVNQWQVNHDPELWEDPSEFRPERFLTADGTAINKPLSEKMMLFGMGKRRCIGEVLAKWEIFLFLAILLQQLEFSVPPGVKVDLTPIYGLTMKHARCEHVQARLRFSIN

[1] = Aggregation behavior in phosphate buffer at pH 8 assessed as increase in emission spectra at 1.25 uM to 11.25 uM by spectroflurometry; format: physicochemical; conditions: pH 8, 1.25 µM
Method in brief: (§1)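 Compound in aqueous phosphate buffer, pH 8, at 1.25 to 11.25 μM. Absorption and fluorescence emission spectra were recorded without and with human serum albumin (HSA), with HSA added stepwise. The monomer/dimer equilibrium constant was obtained by fitting the absorption data at 20 °C.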

[2] = Selectivity index, ratio of CC50 for cytotoxicity against human THP1 cells to EC50 for antitrypanosomal activity against Trypanosoma brucei bloodstream form; format: toxicity, cell-based; conditions: read-out: Ratio CC50/EC50
[3] = target: T2, Voltage-gated inwardly rectifying potassium channel KCNH2 (Homo sapiens, UniProt Q12809); assay: Inhibition of human ERG after 2 hrs by fluorescence polarization assay
[4] = Half life in BALB/c mouse at 20 mg/kg, po by LC-MS/MS analysis; format: ADME, organism-based; conditions: in vivo
Method in brief: (§2)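 BALB/c mice were dosed IV at 1 mg/kg or orally at 20 mg/kg. Plasma Cmax, Tmax, total AUC and half-life were determined for each route.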

Albumin [5] = target: T3, Albumin (Homo sapiens, UniProt P02768); assay: Binding affinity to HSA assessed as emission maxima for aggregate at 1.25 uM to 11.25 uM by spectroflurometry; format: ADME; conditions: isolated protein; method in brief: as §1
786-0 = assay: Mitochondrial toxicity in human 786-O cells at 10 uM after 6 hrs by MitoTracker Red chloromethyl-X-rosamine based assay; format: cell-based; conditions: 786-0, 6 h
[6] = Aggregation behavior in phosphate buffer at pH 8 assessed as increase in absorption spectra at 1.25 uM to 11.25 uM by UV-visible spectrophotometry; format: physicochemical; conditions: pH 8, 1.25 µM; method in brief: as §1
Albumin [7] = target: T3, Albumin; assay: Binding affinity to HSA assessed as absorption maxima for aggregate at 1.25 uM to 11.25 uM by UV-visible spectrophotometry; format: ADME; conditions: isolated protein; method in brief: as §1
Cytochrome P450 2C9 = Cytochrome P450 2C9 (Homo sapiens, UniProt P11712); assay: Inhibition of recombinant human microsomal CYP2C9 expressed in baculovirus infected BTI-TN-5B1-4 cell microsomes using CYP/Luciferin as substrate pre-incubated for 30 mins followed by NADPH regeneration mixture addition and measured after 30 mins by Promega P450-Glo assay; format: ADME
Albumin [8] = target: T3, Albumin; assay: Binding affinity to HSA assessed as monomer/HSA equilibrium binding constant at 11.25 uM by spectroflurometry; format: ADME; conditions: isolated protein; method in brief: as §1
[9] = Cmax in BALB/c mouse at 1 mg/kg, iv by LC-MS/MS analysis; format: ADME, organism-based; set-up: dose 1 mg/kg, route intravenous; conditions: in vivo; method in brief: as §2
Cytochrome P450 2D6 = Cytochrome P450 2D6 (Homo sapiens, UniProt P10635); assay: Inhibition of recombinant human microsomal CYP2D6 expressed in baculovirus infected BTI-TN-5B1-4 cell microsomes using CYP/Luciferin as substrate pre-incubated for 30 mins followed by NADPH regeneration mixture addition and measured after 30 mins by Promega P450-Glo assay; format: ADME
Cytochrome P450 3A4 = Cytochrome P450 3A4 (Homo sapiens, UniProt P08684); assay: Inhibition of recombinant human microsomal CYP3A4 expressed in baculovirus infected BTI-TN-5B1-4 cell microsomes using CYP/Luciferin as substrate pre-incubated for 30 mins followed by NADPH regeneration mixture addition and measured after 30 mins by Promega P450-Glo assay; format: ADME
[10] = Total AUC in BALB/c mouse at 1 mg/kg, iv by LC-MS/MS analysis; format: ADME, organism-based; set-up: dose 1 mg/kg, time AUCmax, route intravenous; conditions: in vivo; method in brief: as §2
Albumin [11] = target: T3, Albumin; assay: Binding affinity to HSA assessed as absorption maxima for free monomer at 1.25 uM to 11.25 uM by UV-visible spectrophotometry; format: ADME; conditions: isolated protein; method in brief: as §1
[12] = Cmax in BALB/c mouse at 20 mg/kg, po by LC-MS/MS analysis; format: ADME, organism-based; set-up: dose 20 mg/kg, route oral; conditions: in vivo; method in brief: as §2
Cytochrome P450 2C19 = Cytochrome P450 2C19 (Homo sapiens, UniProt P33261); assay: Inhibition of recombinant human microsomal CYP2C19 expressed in baculovirus infected BTI-TN-5B1-4 cell microsomes using CYP/Luciferin as substrate pre-incubated for 30 mins followed by NADPH regeneration mixture addition and measured after 30 mins by Promega P450-Glo assay; format: ADME
[13] = Cytotoxicity against human THP1 cells by MTT assay; format: cell-based, THP-1
[14] = target: T2, Voltage-gated inwardly rectifying potassium channel KCNH2; assay: Inhibition of human ERG at 10 uM after 2 hrs by fluorescence polarization assay
Method in brief: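 Single-concentration screen at 10 μM within an early in vitro ADME-tox panel, covering cytotoxicity in A549 cells and hERG inhibition.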

[15] = Tmax in BALB/c mouse at 1 mg/kg, iv by LC-MS/MS analysis; format: ADME, organism-based; conditions: in vivo; method in brief: as §2
[16] = Half life in BALB/c mouse at 1 mg/kg, iv by LC-MS/MS analysis; format: ADME, organism-based; conditions: in vivo; method in brief: as §2
Albumin [17] = target: T3, Albumin; assay: Binding affinity to HSA assessed as emission maxima for free monomer at 1.25 uM to 11.25 uM by spectroflurometry; format: ADME; conditions: isolated protein; method in brief: as §1
Albumin [18] = target: T3, Albumin; assay: Binding affinity to HSA assessed as emission maxima for HSA-complexed monomer at 1.25 uM to 11.25 uM by spectroflurometry; format: ADME; conditions: isolated protein; method in brief: as §1
Albumin [19] = target: T3, Albumin; assay: Binding affinity to HSA assessed as absorption maxima for HSA-complexed monomer at 1.25 uM to 11.25 uM by UV-visible spectrophotometry; format: ADME; conditions: isolated protein; method in brief: as §1
[20] = Aggregation behavior in phosphate buffer at pH 8 assessed as dimerization equilibrium constant at 1.25 uM to 11.25 uM by UV-visible spectrophotometry; format: physicochemical; conditions: pH 8, 1.25 µM; method in brief: as §1
[21] = Tmax in BALB/c mouse at 20 mg/kg, po by LC-MS/MS analysis; format: ADME, organism-based; conditions: in vivo; method in brief: as §2
hERG = assay: Selectivity ratio of IC50 for inhibition of human ERG to EC50 for antitrypanosomal activity against Trypanosoma brucei bloodstream form; format: toxicity; conditions: read-out: Ratio IC50/EC50
[22] = Total AUC in BALB/c mouse at 20 mg/kg, po by LC-MS/MS analysis; format: ADME, organism-based; set-up: dose 20 mg/kg, time AUCmax, route oral; conditions: in vivo; method in brief: as §2

T3 sequence (P02768 whole entry): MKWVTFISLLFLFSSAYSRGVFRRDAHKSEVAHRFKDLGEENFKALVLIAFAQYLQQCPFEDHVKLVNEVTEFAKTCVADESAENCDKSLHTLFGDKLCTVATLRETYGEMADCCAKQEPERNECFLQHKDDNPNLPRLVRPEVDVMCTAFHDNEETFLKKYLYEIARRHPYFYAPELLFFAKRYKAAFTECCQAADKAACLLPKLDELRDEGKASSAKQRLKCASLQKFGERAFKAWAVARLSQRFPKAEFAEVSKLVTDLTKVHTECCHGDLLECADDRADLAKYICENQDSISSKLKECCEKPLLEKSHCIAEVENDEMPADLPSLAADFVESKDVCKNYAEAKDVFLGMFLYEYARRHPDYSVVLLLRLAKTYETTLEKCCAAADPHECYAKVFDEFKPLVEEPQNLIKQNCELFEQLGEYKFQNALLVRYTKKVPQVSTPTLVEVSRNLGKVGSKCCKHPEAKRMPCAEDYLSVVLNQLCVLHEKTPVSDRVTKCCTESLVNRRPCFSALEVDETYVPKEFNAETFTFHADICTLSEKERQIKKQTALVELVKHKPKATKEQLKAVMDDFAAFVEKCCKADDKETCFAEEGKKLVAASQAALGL
T2 sequence (Q12809 whole entry): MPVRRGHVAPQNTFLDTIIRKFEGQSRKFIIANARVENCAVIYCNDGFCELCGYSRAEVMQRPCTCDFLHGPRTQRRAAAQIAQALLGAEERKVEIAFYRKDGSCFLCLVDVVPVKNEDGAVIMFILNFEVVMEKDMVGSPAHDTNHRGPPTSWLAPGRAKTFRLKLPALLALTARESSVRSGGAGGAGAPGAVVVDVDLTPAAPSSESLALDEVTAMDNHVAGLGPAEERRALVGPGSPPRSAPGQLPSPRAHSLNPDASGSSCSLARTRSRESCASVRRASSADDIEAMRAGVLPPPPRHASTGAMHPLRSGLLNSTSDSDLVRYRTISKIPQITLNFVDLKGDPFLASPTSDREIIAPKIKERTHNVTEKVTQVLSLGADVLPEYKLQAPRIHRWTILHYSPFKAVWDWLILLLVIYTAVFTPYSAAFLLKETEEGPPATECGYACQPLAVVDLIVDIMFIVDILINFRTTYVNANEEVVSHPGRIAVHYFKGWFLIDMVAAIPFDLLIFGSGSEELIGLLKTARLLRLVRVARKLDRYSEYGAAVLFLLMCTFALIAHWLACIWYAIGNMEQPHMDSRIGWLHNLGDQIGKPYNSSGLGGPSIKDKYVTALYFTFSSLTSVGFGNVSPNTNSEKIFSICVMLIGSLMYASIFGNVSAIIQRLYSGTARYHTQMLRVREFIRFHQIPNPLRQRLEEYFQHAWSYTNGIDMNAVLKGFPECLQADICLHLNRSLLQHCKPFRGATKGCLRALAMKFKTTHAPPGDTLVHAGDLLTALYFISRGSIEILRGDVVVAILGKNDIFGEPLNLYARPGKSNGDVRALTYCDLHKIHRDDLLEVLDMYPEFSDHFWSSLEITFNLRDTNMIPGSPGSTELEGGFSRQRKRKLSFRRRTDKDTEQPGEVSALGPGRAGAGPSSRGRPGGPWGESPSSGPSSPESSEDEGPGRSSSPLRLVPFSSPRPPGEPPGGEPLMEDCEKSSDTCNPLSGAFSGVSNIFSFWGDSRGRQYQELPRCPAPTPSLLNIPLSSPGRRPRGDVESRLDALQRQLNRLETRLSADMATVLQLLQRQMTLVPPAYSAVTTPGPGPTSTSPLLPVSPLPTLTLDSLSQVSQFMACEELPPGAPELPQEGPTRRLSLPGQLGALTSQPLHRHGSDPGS
Sequence of Cytochrome P450 3A4 (P08684 whole entry): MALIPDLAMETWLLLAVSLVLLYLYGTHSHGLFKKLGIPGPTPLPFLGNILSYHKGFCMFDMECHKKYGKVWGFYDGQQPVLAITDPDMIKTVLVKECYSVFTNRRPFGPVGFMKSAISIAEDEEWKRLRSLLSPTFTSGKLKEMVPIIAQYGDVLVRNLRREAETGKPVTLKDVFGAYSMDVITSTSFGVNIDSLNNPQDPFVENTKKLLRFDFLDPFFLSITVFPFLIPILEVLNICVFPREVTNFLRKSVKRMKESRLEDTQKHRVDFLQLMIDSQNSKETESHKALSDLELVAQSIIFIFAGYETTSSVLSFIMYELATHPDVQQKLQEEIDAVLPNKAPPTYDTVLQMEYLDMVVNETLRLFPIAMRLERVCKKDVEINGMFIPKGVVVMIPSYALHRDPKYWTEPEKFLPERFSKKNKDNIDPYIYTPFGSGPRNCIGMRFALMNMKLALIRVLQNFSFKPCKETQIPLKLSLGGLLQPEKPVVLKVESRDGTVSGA
Sequence of Cytochrome P450 2C9 (P11712 whole entry): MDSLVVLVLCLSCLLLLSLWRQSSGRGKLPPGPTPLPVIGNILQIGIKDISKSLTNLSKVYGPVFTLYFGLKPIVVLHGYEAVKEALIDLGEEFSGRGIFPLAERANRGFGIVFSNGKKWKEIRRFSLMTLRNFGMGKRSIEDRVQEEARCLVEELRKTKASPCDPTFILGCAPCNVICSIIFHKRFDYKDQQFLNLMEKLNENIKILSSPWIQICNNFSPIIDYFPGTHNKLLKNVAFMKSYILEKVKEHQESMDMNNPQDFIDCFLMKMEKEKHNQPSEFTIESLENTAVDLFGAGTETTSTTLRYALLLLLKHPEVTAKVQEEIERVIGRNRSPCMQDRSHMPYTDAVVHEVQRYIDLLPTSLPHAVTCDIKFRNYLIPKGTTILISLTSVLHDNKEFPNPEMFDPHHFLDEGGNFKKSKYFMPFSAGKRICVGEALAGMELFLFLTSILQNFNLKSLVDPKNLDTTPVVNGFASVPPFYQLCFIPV
Sequence of Cytochrome P450 2C19 (P33261 whole entry): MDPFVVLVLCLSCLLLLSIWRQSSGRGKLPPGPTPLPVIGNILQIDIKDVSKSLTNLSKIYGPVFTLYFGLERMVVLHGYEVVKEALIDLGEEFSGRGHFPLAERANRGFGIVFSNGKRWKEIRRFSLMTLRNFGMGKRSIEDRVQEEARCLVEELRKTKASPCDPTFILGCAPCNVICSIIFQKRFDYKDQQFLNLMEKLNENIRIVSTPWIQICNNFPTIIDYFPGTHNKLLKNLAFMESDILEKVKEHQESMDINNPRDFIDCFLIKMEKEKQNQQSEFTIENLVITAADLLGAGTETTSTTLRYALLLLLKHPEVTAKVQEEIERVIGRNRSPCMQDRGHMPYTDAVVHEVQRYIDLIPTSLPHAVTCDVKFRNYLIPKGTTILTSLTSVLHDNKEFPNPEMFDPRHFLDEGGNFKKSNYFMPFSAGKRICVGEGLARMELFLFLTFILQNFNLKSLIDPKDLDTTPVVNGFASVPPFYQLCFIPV
Sequence of Cytochrome P450 2D6 (P10635 whole entry): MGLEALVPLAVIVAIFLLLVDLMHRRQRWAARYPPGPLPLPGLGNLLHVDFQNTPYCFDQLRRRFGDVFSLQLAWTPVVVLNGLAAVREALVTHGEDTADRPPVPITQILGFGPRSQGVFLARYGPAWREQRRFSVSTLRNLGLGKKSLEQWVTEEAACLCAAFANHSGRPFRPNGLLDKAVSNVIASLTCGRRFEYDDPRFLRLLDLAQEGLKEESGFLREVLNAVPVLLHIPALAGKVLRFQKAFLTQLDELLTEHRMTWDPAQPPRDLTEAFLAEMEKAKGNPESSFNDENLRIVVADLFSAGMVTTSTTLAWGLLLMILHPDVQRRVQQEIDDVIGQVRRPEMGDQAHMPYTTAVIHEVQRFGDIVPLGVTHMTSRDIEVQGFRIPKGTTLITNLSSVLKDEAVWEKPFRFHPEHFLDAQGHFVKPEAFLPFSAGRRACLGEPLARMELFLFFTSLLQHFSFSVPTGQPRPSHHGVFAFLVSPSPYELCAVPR

Structure (SMILES): COc1ccc2c(=O)c(O)c(-c3ccc4c(c3)OCO4)oc2c1
- IC50 (Cytochrome P450 1A2): 400 nM
- Activity [1]: Active
- selectivity ratio [2]: 250
- IC50 [3]: > 100000 nM
- half-life [4]: 45.4 h
- Activity (Albumin [5]): 560 nm
- Activity (786-0): Non-Toxic
- Activity [6]: Active
- Activity (Albumin [7]): 325 nm
- IC50 (Cytochrome P450 2C9): 1600 nM
- Kb (Albumin [8]): 2.5 ×10⁵ /M
- Cmax [9]: 1080 nM
- IC50 (Cytochrome P450 2D6): 50 nM
- IC50 (Cytochrome P450 3A4): 6000 nM
- AUC [10]: 9.99 µM·h
- Activity (Albumin [11]): 360 nm
- Cmax [12]: 910 nM
- IC50 (Cytochrome P450 2C19): 1500 nM
- CC50 [13]: > 100000 nM
- inhibition (INH) [14]: Not Active
- Tmax [15]: 1 h
- half-life [16]: 19.8 h
- Activity (Albumin [17]): 475 nm
- Activity (Albumin [18]): 540 nm
- Activity (Albumin [19]): 360 nm
- Ke [20]: 1.8 ×10⁵ /M
- Tmax [21]: 0.5 h
- selectivity ratio (hERG): > 250
- AUC [22]: 8.65 µM·h
